Legend:
Format in all cases: functional
SF-268 [1] = assay: Cytotoxicity against human SF268 cells assessed as cell growth at 100 nM after 48 hrs by sulforhodamine B assay; details: SF-268, 48 h, read-out: Activity
Malme-3M = assay: Cytotoxicity against human MALME-3M cells assessed as cell growth at 100 nM after 48 hrs by sulforhodamine B assay; details: read-out: Activity
OVCAR-4 = assay: Cytotoxicity against human OVCAR4 cells assessed as cell growth at 100 nM after 48 hrs by sulforhodamine B assay; details: OVCAR-4, 48 h, read-out: Activity
CAKI-1 [2] = assay: Cytotoxicity against human Caki1 cells assessed as cell growth at 100 nM after 48 hrs by sulforhodamine B assay; details: CAKI-1, 48 h, read-out: Activity
UO-31 = assay: Cytotoxicity against human UO31 cells assessed as cell growth at 100 nM after 48 hrs by sulforhodamine B assay; details: UO-31, 48 h, read-out: Activity
SNB-75 = assay: Cytotoxicity against human SNB75 cells assessed as cell growth at 10 uM; details: read-out: Activity
Outline: (§1)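 NCI-60 screen: cells grown in RPMI 1640 with 5% FBS and 2 mM L-glutamine, plated at 5000–40,000 cells/well according to doubling time, and preincubated 24 h at 37 °C, 5% CO2. The single 10 µM dose (DMSO stock) was added, then incubated 48 h. Cells were TCA-fixed and stained with 0.4% SRB, read at 515 nm, and growth % calculated against time-zero and control plates.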

MDA-MB-435 = assay: Cytotoxicity against human MDA-MB-435 cells assessed as cell growth at 10 uM; details: read-out: Activity; outline: as §1
SK-MEL-2 [3] = assay: Cytotoxicity against human SK-MEL-2 cells assessed as cell growth at 10 uM; details: read-out: Activity; outline: as §1
CAKI-1 [4] = assay: Cytotoxicity against human Caki1 cells assessed as cell growth at 10 uM; details: read-out: Activity
Outline: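 Single-dose NCI-60 screen at 10 µM. Cells were grown in RPMI 1640 with 5% FBS and 2 mM L-glutamine, then treated for 48 h at 37 °C. Protein was measured by SRB staining with absorbance at 515 nm. Percentage growth was recorded, and inhibition percentage was calculated as 100 minus growth percentage.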

RXF 393 = assay: Cytotoxicity against human RXF393 cells assessed as cell growth at 10 uM; details: read-out: Activity; outline: as §1
SF-295 = assay: Cytotoxicity against human SF295 cells assessed as cell growth at 1 uM after 48 hrs by sulforhodamine B assay; details: SF-295, 48 h, read-out: Activity
SK-MEL-2 [5] = assay: Cytotoxicity against human SK-MEL-2 cells assessed as cell growth at 1 uM after 48 hrs by sulforhodamine B assay; details: SK-MEL-2, 48 h, read-out: Activity
MOLT-4 = assay: Cytotoxicity against human MOLT4 cells assessed as cell growth at 0.01 uM after 48 hrs by sulforhodamine B assay; details: MOLT-4, 48 h, read-out: Activity
[6] = Cytotoxicity against human RPMI8266 cells assessed as cell growth at 0.01 uM after 48 hrs by sulforhodamine B assay; details: read-out: Activity
SNB-19 = assay: Cytotoxicity against human SNB19 cells assessed as cell growth at 0.01 uM after 48 hrs by sulforhodamine B assay; details: SNB-19, 48 h, read-out: Activity
U-251 = assay: Cytotoxicity against human U251 cells assessed as cell growth at 0.01 uM after 48 hrs by sulforhodamine B assay; details: U-251, 48 h, read-out: Activity
OVCAR-5 = assay: Cytotoxicity against human OVCAR5 cells assessed as cell growth at 0.01 uM after 48 hrs by sulforhodamine B assay; details: OVCAR-5, 48 h, read-out: Activity
COLO 205 = assay: Cytotoxicity against human COLO205 cells assessed as cell growth at 0.001 uM after 48 hrs by sulforhodamine B assay; details: COLO 205, 48 h, read-out: Activity
Outline: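 NCI-60 five-dose screen. Cells were grown in RPMI 1640 with 5% FBS and 2 mM L-glutamine, plated at 5000–40,000 cells/well and preincubated for 24 h. Time-zero plates were TCA-fixed. DMSO-solubilized drug was added at five concentrations (10-fold or ½-log serial dilutions) for 48 h at 37 °C, 5% CO2. Cells were TCA-fixed, stained with 0.4% SRB and read at 515 nm. Percent growth used time-zero, control and test absorbances.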

SK-OV-3 [7] = assay: Cytotoxicity against human SKOV3 cells assessed as cell growth at 0.001 uM after 48 hrs by sulforhodamine B assay; details: SK-OV-3, 48 h, read-out: Activity
K562 = assay: Growth inhibition of human K562 cells after 48 hrs by sulforhodamine B assay; details: K562, 48 h
Outline: (§2)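 NCI 60-cell screen, five-dose mode. Cells grown in RPMI 1640 with 5% FBS and 2 mM L-glutamine and plated at 5000-40,000 cells/well according to doubling time. After 24 h preincubation, a Tz plate was TCA-fixed. Five concentrations (10-fold or 1/2 log dilutions) were applied for 48 h at 37 °C. SRB staining read at 515 nm. IC50 taken from [(Ti-Tz)/(C-Tz)]×100 = 50.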

NCI-H522 = assay: Growth inhibition of human NCI-H522 cells after 48 hrs by sulforhodamine B assay; details: NCI-H522, 48 h; outline: as §2
SF-539 = assay: Growth inhibition of human SF539 cells after 48 hrs by sulforhodamine B assay; details: SF-539, 48 h; outline: as §2
LOX IMVI = assay: Growth inhibition of human LOXIMVI cells after 48 hrs by sulforhodamine B assay; outline: as §2
DU-145 = assay: Growth inhibition of human DU145 cells after 48 hrs by sulforhodamine B assay; details: DU-145, 48 h
Outline: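 NCI five-dose SRB assay in RPMI 1640 with 5% FBS and 2 mM L-glutamine. Cells were preincubated 24 h, then exposed 48 h at 37 °C to five concentrations (10-fold or half-log serial dilutions from DMSO stocks). TCA fixation, SRB staining, and absorbance at 515 nm followed. IC50 was taken where [(Ti−Tz)/(C−Tz)]×100 = 50, with Tz as time-zero cell density.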

MDA-MB-468 = assay: Growth inhibition of human MDA-MB-468 cells after 48 hrs by sulforhodamine B assay; details: MDA-MB-468, 48 h; outline: as §2
SF-268 [8] = assay: Cytotoxicity against human SF268 cells assessed as cell growth at 10 uM; details: read-out: Activity; outline: as §1
IGROV-1 = assay: Cytotoxicity against human IGROV1 cells assessed as cell growth at 10 uM after 48 hrs by sulforhodamine B assay; details: IGROV-1, 48 h, read-out: Activity
SK-OV-3 [9] = assay: Cytotoxicity against human SKOV3 cells assessed as cell growth at 10 uM after 48 hrs by sulforhodamine B assay; details: SK-OV-3, 48 h, read-out: Activity
CAKI-1 [10] = assay: Cytotoxicity against human Caki1 cells assessed as cell growth at 10 uM after 48 hrs by sulforhodamine B assay; details: CAKI-1, 48 h, read-out: Activity
[11] = read-out: LC50 (the source's name)

For `Cc1cc(O)cc(-c2nn(CC#N)cc2-c2ccnc(-c3ccc(Oc4ccccc4)cc3)c2)c1`, the growth at 0.1 µM (SF-268 [1]) was 91%, the growth at 0.1 µM (Malme-3M) was 93% and the growth at 0.1 µM (OVCAR-4) was 106%. It also gave a growth at 0.1 µM (CAKI-1 [2]) of 75%, a growth at 0.1 µM (UO-31) of 85% and a growth at 10 µM (SNB-75) of 40%. For the same molecule, the growth at 10 µM (MDA-MB-435) was 60.5%, the growth at 10 µM (SK-MEL-2 [3]) was 73.9% and the growth at 10 µM (CAKI-1 [4]) was 58.8%. For the same molecule, the growth at 10 µM (RXF 393) was 24.6%, the growth at 1 µM (SF-295) was 30% and the growth at 1 µM (SK-MEL-2 [5]) was 6%. It also gave a growth at 0.01 µM (MOLT-4) of 93%, a growth at 0.01 µM [6] of 100% and a growth at 0.01 µM (SNB-19) of 100%. The growth at 0.01 µM (U-251) was 92%, the growth at 0.01 µM (OVCAR-5) was 72% and the growth at 0.001 µM (COLO 205) was 107%. For the same molecule, the growth at 0.001 µM (SK-OV-3 [7]) was 79%, the GI50 (K562) was 4.87 µM and the LC50 (50% net cell kill) (K562) was over 100 µM. It also gave a TGI (K562) of 6.02 µM, a GI50 (NCI-H522) of 2.72 µM and a TGI (NCI-H522) of 10.4 µM. It also gave a CC50 (NCI-H522; [11]) of 35.1 µM, a GI50 (SF-539) of 3.38 µM and a TGI (SF-539) of 13.5 µM. It also gave a CC50 (SF-539; [11]) of 44 µM, a GI50 (LOX IMVI) of 1.87 µM and a TGI (LOX IMVI) of 3.39 µM. It also gave a CC50 (LOX IMVI; [11]) of 6.13 µM, a GI50 (DU-145) of 2.28 µM and an LC50 (DU-145) of 26.1 µM. The TGI (DU-145) was 7.18 µM, the GI50 (MDA-MB-468) was 1.79 µM and the LC50 (concentration giving 50% net cell kill) (MDA-MB-468) was 8.28 µM. For the same molecule, the TGI (MDA-MB-468) was 3.85 µM, the growth at 10 µM (SF-268 [8]) was 71.8% and the growth at 10 µM (IGROV-1) was -74%. The growth at 10 µM (SK-OV-3 [9]) was -99% and the growth at 10 µM (CAKI-1 [10]) was -67%.

— ChEMBL document CHEMBL1165950, “Design and synthesis of new potent anticancer pyrazoles with high FLT3 kinase inhibitory selectivity” (Bioorg Med Chem, 2010)
